Screening data as filed in PubChem.
M1 PAM: positive allosteric modulators of human M1 muscarinic receptor. P11229. CHO-K1 hM1, Fluo-8 calcium fluorescence, ACh EC20; 0% = ACh EC20, 100% = maximal ACh. activation, % at 3 µM. 360,000 compounds, 0.088% hits. AID 588819; in the data active = activation above about 19%, passing the limit was not always enough
Target sequence (P11229 whole entry, looked up): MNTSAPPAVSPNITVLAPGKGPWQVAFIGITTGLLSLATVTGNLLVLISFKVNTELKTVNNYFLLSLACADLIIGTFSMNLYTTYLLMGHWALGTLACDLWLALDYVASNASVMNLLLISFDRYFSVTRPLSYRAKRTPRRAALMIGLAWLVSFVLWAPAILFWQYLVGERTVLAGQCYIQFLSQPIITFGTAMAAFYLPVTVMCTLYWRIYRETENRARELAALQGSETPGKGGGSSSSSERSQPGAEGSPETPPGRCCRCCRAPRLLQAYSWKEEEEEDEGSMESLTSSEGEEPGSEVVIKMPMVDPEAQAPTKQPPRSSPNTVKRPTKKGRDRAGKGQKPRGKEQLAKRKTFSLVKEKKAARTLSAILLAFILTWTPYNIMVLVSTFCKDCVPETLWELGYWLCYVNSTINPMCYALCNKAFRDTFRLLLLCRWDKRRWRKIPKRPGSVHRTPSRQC
CHRM5 PAM: positive allosteric modulators of human muscarinic M5 receptor. P08912. activation, % at 3 µM. AID 624038. CHO-K1 hM5, Fluo-8 calcium, ACh EC20 PAM; 0% = ACh EC20, 100% = ACh EC100. 360,000 compounds, 0.3% hits;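 active = activation above the run cutoff, the mean activation of all test compounds plus 3 SD, cut at about 18% in these data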
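system = human M5 receptor in CHO-K1 cells | compound = one concentration, 3 µM final (nominal) | schedule = Post-acetylcholine fluorescence recording 140 s | signal = Fluo-8 calcium dye fluorescence, kinetic read | benchmarks = low control EC20 acetylcholine (0%), high control EC100 acetylcholine (100%) | repeats = singlicate, one well per test compound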
M1 ag: agonists of human M1 muscarinic receptor | P11229 | CHO-K1 hM1, Fluo-8 calcium fluorescence, agonist mode; 0% DMSO, 100% acetylcholine EC100 | activation, % at 3 µM | 360,000 compounds, 0.33% hits | AID 588814;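 active = activation above the run's mean compound activation plus 3 SD, cut at about 16% in these data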;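 also: peak over basal fluorescence ratio within a 140 s kinetic read after compound addition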
CHRM5 antagonist: CHRM5 antagonism in calcium assay | 360,000 compounds, 0.59% hits | CHO-hM5 cells, Fluo-8 calcium fluorescence, ACh EC80 | AID 624040 | inhibition, % at 3 µM;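 active = inhibition above a per-plate cutoff, the mean of that plate's test compounds plus 3 SD, cut at about 27% in these data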
M5 ag: CHRM5 agonism in calcium assay; P08912; CHO-K1 hM5 cells, Fluo-8 calcium fluorescence; 0% DMSO wells, 100% maximal acetylcholine response; activation, % at 3 µM; 360,000 compounds, 0.19% hits;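 active = activation above the run's mean over test compounds plus 3 SD, cut at about 23% in these data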;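 also: signal is peak over basal fluorescence ratio across the kinetic read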
M1 antag: antagonists of human M1 muscarinic receptor. CHO-K1 hM1, Fluo-8 calcium fluorescence, ACh EC80 antagonist. inhibition, % at 3 µM. 360,000 compounds, 1.3% hits. AID 588852;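 active = percent inhibition above its own plate's cutoff, namely the mean of that plate's compound wells plus 3 SD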;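 also: peak over basal fluorescence ratio during 140 s after agonist addition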
Large screens that a line does not name were inactive. In the library only some 2.1% were active in any assay of this set; here they are far more common.

O=C(Nc1ccc([N+](=O)[O-])cc1)c1ccccc1F	none
CCOC(=O)c1ccc(NC(=S)N(CCN(C)C)C(C)c2ccncc2)cc1 (configuration not stated)	none
COc1ccc(CN2C(=O)C(CC(C)C)Nc3ncnc(N4CCOCC4)c32)cc1 (configuration not stated)	none
OC(c1ccccn1)C1CCN(Cc2nc(C(c3ccccc3)c3ccccc3)no2)CC1 (configuration not stated)	none
Cn1c(=O)c2c(ncn2CC(=O)N/N=C/C=C/c2ccccc2)n(C)c1=O	none
FC(F)Sc1ccc(-n2c(-c3ccc(Cl)cc3)c[n+]3c2CCC3)cc1	M1 antag 61
COc1cc(-c2cc3nc4ccccc4n3c(N)c2C#N)cc(OC)c1OC	M1 antag 36.9
O=C(O)c1cccc(NC(=S)NC(NC(=O)c2cccc([N+](=O)[O-])c2)C(Cl)(Cl)Cl)c1 (configuration not stated)	none
CCOC(=O)N1CCN(CCC(=O)c2ccc(OC)cc2)CC1	none
COCCCNc1c2c3c(cccc3[nH]c1=O)C(=O)c1ccccc1-2	M1 ag 264, CHRM5 antagonist 41, M5 ag 94, M1 antag 71
Cc1cc(Cl)ccc1OCC(=O)NNC(=O)C1CSC2(C)CCC(=O)N12 (configuration not stated)	none
F[B-](F)(F)c1cc2ccccc2s1	none
CCCNC(=O)c1cc(C2CCCCN2C(=O)OCC(C)C)on1 (configuration not stated)	M1 antag 42
O=C(NCC1CCCO1)C(c1ccc(F)cc1)N(C(=O)Cn1nnc(-c2ccc(F)cc2)n1)c1cccc(O)c1 (configuration not stated)	M1 antag 36
O=C(CC1NCCNC1=O)Nc1ccccc1 (configuration not stated)	none
COCCn1c(CN2CCN(C)CC2)nc2c1c(=O)n(C)c(=O)n2C	none
OCCC1CN(Cc2nc(-c3ccccc3)cs2)CCN1C1CCCC1 (configuration not stated)	M1 antag 45.0
CC(C)CNC(=O)CC(=O)NN=C1CCCC1	none
CCN1C(=O)/C(=C/C=C2/SCCN2C)SC1=S	none
Cc1cc(C)n(CCCNC(=O)c2ccc3c(c2)NC(=O)CS3)n1	CHRM5 PAM 25.0
O=C(Oc1cccc2ccccc12)c1cc(Cl)nc2ccccc12	none
C=CCn1c(SCC(=O)C23CC4CC(CC(C4)C2)C3)nc(O)cc1=O	none
CSCCC(NC(=O)c1ccccc1Cl)C(=O)NCC1COc2ccccc2O1 (configuration not stated)	M1 antag 31
Nc1nnn(CC(=O)N/N=C/c2cccc3ccccc23)n1	CHRM5 PAM 18.1
CCc1ccc(NC(=O)CSc2nc3ccsc3c(=O)n2CCCCCC(=O)O)cc1	none
CCOC(=O)C1CCCN(c2c(NCc3ccco3)c(=O)c2=O)C1 (configuration not stated)	M1 ag 26.7
CCOC(=O)c1cnc(Cc2ccccc2)[nH]c1=O	M1 antag 25.1
O=C(Nc1ccccc1C(=O)N1CCCC1)c1ccccc1	M1 ag 16.1
Cn1c(=O)[nH]c(=O)c2c1nc(Br)n2CCCO	CHRM5 PAM 21.6
CN1/C(=C/C=C(C#N)C#N)C(C)(C)c2ccccc21	none
O=C(CC(c1ccccc1O)N1CCCCC1)N1CCCCC1 (configuration not stated)	M1 antag 70
COCc1ccc(CN2CCCCC2C(=O)Nc2ccc(Oc3ccccc3)nc2)o1 (configuration not stated)	M1 antag 47.4
O=C1NC2(CCCCC2)C(=O)N1CC(=O)N1CCc2ccccc21	none
C=CC[C@H](CC(=O)NCCO)C(=O)NC[C@@H](OC(=O)[C@@H](CC=C)Cc1ccc(F)cc1)c1ccccc1	none
O=C(NCc1cccs1)c1ccc(N2CCCC2=O)cc1	CHRM5 PAM 22
